# Laboratory results: article PMC10092158 (The British Journal of Dermatology, 2022)
# Entries after “also recorded” stand apart in the source; their conditions may differ.
# Columns and labels:
# Assay type in all cases: in vivo, human
# [1] = Phase IIb study: plasma concentrations of brepocitinib; conditions: topical cream, all dose groups; lower limit of quantification 0·200 ng mL^–1
# How it was run: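 Blood was drawn pre-dose at baseline and at weeks 1, 2, 3, 4 and 6, each at the same interval after application, during 6 weeks of topical cream given QD (0·1–3·0%) or BID (0·3%, 1%). Plasma brepocitinib was quantified against an LLOQ of 0·200 ng mL–1 and summarized as median concentration per dose group.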
# [2] = system: participants with mild‐to‐moderate AD
# How it was run: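 Adults and children with mild-to-moderate AD (IGA 2–3, 2–20% BSA, EASI 3–21) were randomized equally to eight arms for 6 weeks. QD arms were vehicle, 0·1% (1 mg g–1), 0·3%, 1·0% or 3·0% cream; BID arms were vehicle, 0·3% or 1%. Application was to all affected areas except hair-bearing scalp. Read-outs were POEM at weeks 1, 2 and 6 and weekly PP-NRS averages, analysed by ANCOVA or MMRM.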
# [3] = system: participants with mild‐to‐moderate AD; test: Phase IIb study: safety and tolerability
# How it was run: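 Safety data came from randomized participants treated for 6 weeks with vehicle or cream (QD 0·1–3·0%, or BID 0·3%/1%). Measures were treatment-emergent adverse events coded by System Organ Class, discontinuations due to TEAEs, vital signs, laboratory tests (haematology, creatine kinase, liver function) and ECGs. All were summarized descriptively.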
structure (smiles),measurement,setting,value
Cn1cc(Nc2nccc(N3C[C@H]4CC[C@@H](C3)N4C(=O)[C@@H]3CC3(F)F)n2)cn1 [brepocitinib],Plasma brepocitinib concentrations,[1],low and highly variable
same,Percentage change from baseline in EASI score compared with respective vehicle,"[2]; 1% QD, 3% QD and 1% BID groups, week 1 and all subsequent time points",significantly greater percentage changes from baseline in EASI score
same,Onset of clinically relevant reductions in pruritus,[2]; 24 h after the first administration,as early as day 2
same,Change from baseline in POEM at week 6 vs. vehicle,[2]; all brepocitinib groups,significantly different from vehicle
same,"Discontinued from study due to TEAE, participants",[3]; 0·1% QD (N = 37),2 (5·4) n (%)
same,"Nasopharyngitis (TEAE), participants",[3]; 0·1% QD (N = 37),2 (5·4) n (%)
same,"Severe TEAEs, participants",[3]; 0·1% QD (N = 37),0 n (%)
same,"TEAEs, all causalities, participants",[3]; 0·1% QD (N = 37),17 (45·9) n (%)
same,"Treatment‐emergent SAEs, participants",[3]; 0·1% QD (N = 37),0 n (%)
same,"Worsening of AD (TEAE), participants",[3]; 0·1% QD (N = 37),3 (8·1) n (%)
same,Cases of creatine kinase elevation (≥ 2–3× the upper limit of normal),"[3]; 0·1% QD and 0·3% QD groups, not deemed treatment‐related",one participant each
same,"Discontinued from study due to TEAE, participants",[3]; 0·3% BID (N = 36),1 (2·8) n (%)
same,"Nasopharyngitis (TEAE), participants",[3]; 0·3% BID (N = 36),2 (5·6) n (%)
same,"Severe TEAEs, participants",[3]; 0·3% BID (N = 36),1 (2·8) n (%)
same,"TEAEs, all causalities, participants",[3]; 0·3% BID (N = 36),9 (25·0) n (%)
same,"Treatment‐emergent SAEs, participants",[3]; 0·3% BID (N = 36),0 n (%)
same,"Worsening of AD (TEAE), participants",[3]; 0·3% BID (N = 36),0 n (%)
same,"Discontinued from study due to TEAE, participants",[3]; 0·3% QD (N = 36),1 (2·8) n (%)
same,"Nasopharyngitis (TEAE), participants",[3]; 0·3% QD (N = 36),2 (5·6) n (%)
same,"Severe TEAEs, participants",[3]; 0·3% QD (N = 36),0 n (%)
same,"TEAEs, all causalities, participants",[3]; 0·3% QD (N = 36),11 (30·6) n (%)
same,"Treatment‐emergent SAEs, participants",[3]; 0·3% QD (N = 36),0 n (%)
same,"Worsening of AD (TEAE), participants",[3]; 0·3% QD (N = 36),1 (2·8) n (%)
same,"Discontinued from study due to TEAE, participants",[3]; 1.0% QD (N = 37),2 (5·4) n (%)
same,"Nasopharyngitis (TEAE), participants",[3]; 1.0% QD (N = 37),3 (8·1) n (%)
same,"Severe TEAEs, participants",[3]; 1.0% QD (N = 37),0 n (%)
same,"TEAEs, all causalities, participants",[3]; 1.0% QD (N = 37),12 (32·4) n (%)
same,"Treatment‐emergent SAEs, participants",[3]; 1.0% QD (N = 37),0 n (%)
same,"Worsening of AD (TEAE), participants",[3]; 1.0% QD (N = 37),0 n (%)
same,"Discontinued from study due to TEAE, participants",[3]; 1·0% BID (N = 37),0 n (%)
same,"Nasopharyngitis (TEAE), participants",[3]; 1·0% BID (N = 37),2 (5·4) n (%)
same,"Severe TEAEs, participants",[3]; 1·0% BID (N = 37),0 n (%)
same,"TEAEs, all causalities, participants",[3]; 1·0% BID (N = 37),14 (37·8) n (%)
same,"Treatment‐emergent SAEs, participants",[3]; 1·0% BID (N = 37),0 n (%)
same,"Worsening of AD (TEAE), participants",[3]; 1·0% BID (N = 37),2 (5·4) n (%)
same,"Discontinued from study due to TEAE, participants",[3]; 3·0% QD (N = 36),2 (5·6) n (%)
same,"Nasopharyngitis (TEAE), participants",[3]; 3·0% QD (N = 36),4 (11·1) n (%)
same,"Severe TEAEs, participants",[3]; 3·0% QD (N = 36),0 n (%)
same,"TEAEs, all causalities, participants",[3]; 3·0% QD (N = 36),10 (27·8) n (%)
same,"Treatment‐emergent SAEs, participants",[3]; 3·0% QD (N = 36),0 n (%)
same,"Worsening of AD (TEAE), participants",[3]; 3·0% QD (N = 36),1 (2·8) n (%)
same,Discontinuations due to TEAEs in SOC skin and subcutaneous tissue disorders,[3]; all brepocitinib groups together,4 n
same,"Trends in haemoglobin, platelet, lymphocyte or neutrophil counts or creatine kinase levels",[3]; all groups,no clinically significant trends
same,Serious AEs or deaths,"[3]; all groups, 6 weeks treatment",no serious AEs or deaths; also recorded: no serious TEAEs or deaths
